As a reminder, the pIC50 is −log10 of the IC50, conventionally taken in molar units. A higher pIC50 goes with a small IC50. What is called logD is the decadic logarithm of the distribution of all forms, ionised or not, between an organic phase and buffer at a given pH. The term half-life denotes how long it takes for the measured level to halve. A low value points to fast loss.

pIC50: −log10 of the molar value.

For data set [1], the species on record is Mus musculus. The data set can be described thus: Effect on glial GABA(1 uM) uptake was measured using astrocytes cultured from cerebral cortices of new born mice. The format is functional, organism-based.
The species named for data set [2] is Mus musculus. The data set can be described thus: Effect on neuronal GABA(1 uM) uptake was measured using neurons cultured from cerebral cortices of 15-day-old mouse embryos. The data set is classed as functional, organism-based.
For a further data set, the species on record is Rattus norvegicus. The data set can be described thus: Inhibition of GABA uptake into crude synaptosomes prepared from adult rat brain. The data set is classed as functional. In short, it runs like this:
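Crude synaptosomes from adult rat brain were preincubated with inhibitor for 10 min at 20 °C. Uptake was then run at 0.05 μM GABA.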

The nature of data set [3]: Hydrolysis was studied in 0.02 M aqueous phosphate buffer (pH 7.4) at 37 degree celsius; stable. The format is ADME. Put shortly:
(§1)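 Prodrug stock in MeCN–H2O was added to prewarmed buffer, giving (2–3) × 10^-5 M final. Tubes were held at 37 ± 0.2 °C and sampled over time for RP-HPLC at 220 nm, quantified by peak area against standards. Pseudo-first-order rate constants came from slopes of log residual prodrug versus time, expressed as t1/2.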

The nature of data set [4]: Hydrolysis was studied in 0.02 M phosphate buffer containing 80% human plasma (pH 7.4) at 37 degree celsius; stable. The data set is classed as ADME, cell-free. Put shortly: (§2)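 Initial compound concentration was (2–3) × 10^-5 M, held at 37 °C. Samples taken over time were deproteinized with EtOH and centrifuged 3–5 min. Supernatant was analyzed by RP-HPLC at 220 nm; half-life was derived from residual compound over time.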

A short description of data set [5]: The apparent partition coefficient(D) in n-octanol-0.05 M phosphate buffer (pH 7.4) at 21 degree celsius. The format is physicochemical. Put shortly:
(§3)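 Organic and aqueous phases were mutually saturated at 21 °C. Compound was dissolved in the aqueous buffer at (2–3) × 10^-5 M and shaken 10–15 min to equilibrium. Phases were separated by centrifugation for 3–5 min. Aqueous concentration before and after distribution was measured by HPLC, and D was reported as log D.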

A short description of data set [6]: The apparent partition coefficient(D) in cyclohexane-0.05 M phosphate buffer (pH 7.4) at 21 degree celsius. The format is physicochemical. Put shortly:
as §3

Data set [7] is described as follows: Hydrolysis was studied in 0.02 M phosphate buffer containing 80% human plasma (pH 7.4) at 37 degree celsius. The format is ADME, cell-free. Put shortly: as §2
A short description of data set [8]: Hydrolysis was studied in 0.02 M aqueous phosphate buffer (pH 7.4) at 37 degree celsius. The format is ADME. In short, it runs like this:
as §1

`N[C@@H]1CCCc2onc(O)c21`: the pIC50 is 3.55 in the data set listed under Mus musculus [1], 3.17 in the data set listed under Mus musculus [2] and 3.93 in the data set listed under Rattus norvegicus.

With `Oc1noc2c1CNCC2`, the pIC50 in the data set filed under Mus musculus [1] was 3.57; in the data set listed under Mus musculus [2] it was 3.28; in the data set filed under Rattus norvegicus, 3.79.

In the case of `CN(C)C1CCCc2onc(O)c21` (stereo not drawn), the pIC50 in the data set listed under Mus musculus [1] was below 3.30; in the data set listed under Mus musculus [2], below 3.00; in the data set filed under Rattus norvegicus, 3.54.

Take `C=CCNC1CCCc2onc(O)c21` (stereo not drawn): the pIC50 in the data set filed under Mus musculus [1] was below 3.30; in the data set listed under Mus musculus [2], below 3.00; in the data set filed under Rattus norvegicus it was 4.01.

As to `CCNC1CCCc2onc(O)c21` (stereo not drawn), the pIC50 in the data set filed under Mus musculus [1] was 3.56; in the data set listed under Mus musculus [2] it was 3.41; in the data set listed under Rattus norvegicus it was 3.98.

`CNC1CCCc2snc(O)c21` (stereo not drawn): the pIC50 in the data set filed under Mus musculus [1] was below 3.30; in the data set filed under Mus musculus [2] it was below 3.00; in the data set listed under Rattus norvegicus it was 3.62.

Consider `CNC1CCCc2onc(O)c21` (stereo not drawn), for which the T1/2 result in data set [3] and in [4] was “stable” throughout. The logD in [5] is -2.3. Moreover, the figures for the pIC50 in the data set filed under Mus musculus [1], in the data set filed under Mus musculus [2] and in the data set filed under Rattus norvegicus were 4.55, 3.37 and 4.20, respectively.

Consider `N[C@H]1CCCc2onc(O)c21`, for which the pIC50 in the data set listed under Rattus norvegicus was below 3.52.

Turning to `CNC1CCCc2on(COC(=O)C(C)(C)C)c(=O)c21` (stereo not drawn), the logD in data set [6] was -1.4; in data set [5], 0.05. In addition, the half-life in data set [7] worked out at 7 min; in [8], 11.1 days.

In the case of `CC(=O)OCCNC1CCCc2onc(O)c21` (stereo not drawn), the pIC50 in the data set filed under Mus musculus [1] was below 3.30; in the data set listed under Mus musculus [2], below 3.00; in the data set filed under Rattus norvegicus, 3.90.

In the case of `Oc1noc2c1C(N1CCCC1)CCC2` (stereo not drawn), the pIC50 was below 3.30 in the data set listed under Mus musculus [1], below 3.00 in the data set listed under Mus musculus [2] and 3.70 in the data set listed under Rattus norvegicus.

Take `O=C(O)C1=CCCNC1` [GUVACINE]: the pIC50 was 4.54 in the data set filed under Mus musculus [1], 4.49 in the data set listed under Mus musculus [2] and 4.92 in the data set filed under Rattus norvegicus.

`CN[C@H]1CCCc2onc(O)c21`: the pIC50 in the data set filed under Rattus norvegicus was below 3.52.

Regarding `O=C(O)[C@@H]1CCCNC1` [(R)-NIPECOTIC ACID], the figures for the pIC50 in the data set listed under Mus musculus [1], in the data set listed under Mus musculus [2] and in the data set filed under Rattus norvegicus were 4.80, 4.92 and 5.30, respectively.

Regarding `NC1CCCc2onc(O)c21` (stereo not drawn), the pIC50 is 3.68 in the data set listed under Mus musculus [1], 3.05 in the data set filed under Mus musculus [2] and 3.74 in the data set listed under Rattus norvegicus.

Regarding `NC1CCCc2snc(O)c21` (stereo not drawn), the pIC50 in the data set listed under Mus musculus [1] is below 3.30; in the data set listed under Mus musculus [2] it was below 3.00; in the data set listed under Rattus norvegicus it was 3.54.

`OCCNC1CCCc2onc(O)c21` (stereo not drawn): the values for the pIC50 in the data set listed under Mus musculus [1], in the data set listed under Mus musculus [2] and in the data set filed under Rattus norvegicus were below 3.30, below 3.00 and 3.76, respectively.

Take `CN[C@@H]1CCCc2onc(O)c21`: the values for the pIC50 in the data set listed under Mus musculus [1], in the data set listed under Mus musculus [2] and in the data set filed under Rattus norvegicus were 4.22, 3.29 and 4.41, respectively.

Regarding `CNC1CCCc2onc(OCOC(=O)C(C)(C)C)c21` (stereo not drawn), the pH-dependent lipophilicity (logD) in [6] is -0.17; in data set [5], 0.65. Further, the half-life was determined as 15 min in data set [7] and 3.12 days in [8].

(Values after ChEMBL document CHEMBL1132551, “Selective inhibitors of glial GABA uptake: synthesis, absolute stereochemistry, and pharmacology of the enantiomers of 3-hydroxy-4-amino-4,5,6,7-tetrahydro-1,2-benzisoxazole (exo-THPO) and analogues” (J Med Chem, 1999).)
